From PubChem
Only some compounds are listed: those with a hit (about 11% of all), similar ones and a draw of the others.
M1 antag: M1 muscarinic receptor (rat) antagonism | actives 3.4% (n = 64,000) | P08482 | B-score at 10 µM | AID 628 | CHO-M1 cells, Fluo-4 calcium, ACh EC80 antagonist mode; stronger effect = lower value;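 active means calcium fluorescence response, raw or row-and-column corrected B-score, differing from the plate sample mean either way at a set confidence level, mostly lower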
TNAP act DEA: activators of human TNAP at intermediate phosphate acceptor; purified TNAP, CDP-star luminescence, 100 mM DEA, 30 min; stronger effect = higher value; scale: 0 levamisole-inhibited, 1 vehicle-only enzyme; activation factor at 20 µM; 64,000 tested, under 10 active; AID 813;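 active means activation factor of at least 2 at 20 µM, relative to controls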
S1P3 agonist: agonists of human S1P3 receptor; activation, % at 4.5 µM; S1P3 NFAT-BLA reporter cells, agonism, FRET ratio; relative to 1 µM S1P, basal subtracted; Q99500; actives 0.1% (n = 60,000);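 active means activation above the screen-wide mean plus 3 SD, cut at about 4.5% in these data, passing the limit was not always enough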
Target sequence (Q99500 whole entry, looked up): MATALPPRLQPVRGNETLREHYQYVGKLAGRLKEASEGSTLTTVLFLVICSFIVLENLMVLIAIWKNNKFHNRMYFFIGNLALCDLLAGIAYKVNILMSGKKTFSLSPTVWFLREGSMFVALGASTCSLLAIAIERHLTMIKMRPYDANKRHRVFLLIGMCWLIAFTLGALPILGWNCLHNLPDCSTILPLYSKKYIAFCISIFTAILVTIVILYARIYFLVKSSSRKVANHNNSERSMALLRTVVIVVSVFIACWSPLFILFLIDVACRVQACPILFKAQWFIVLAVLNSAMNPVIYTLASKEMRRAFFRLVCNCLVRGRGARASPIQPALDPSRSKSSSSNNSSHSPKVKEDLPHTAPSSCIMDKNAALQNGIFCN
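Assay system: stable CHO line with human S1P3, Gα16, NFAT-BLA reporter; Detection: FRET β-lactamase substrate fluorescence, excitation 405 nm, 460/535 nm emission ratio, background-subtracted; Read-out: percent activation versus median 1 µM S1P response, basal-subtracted, per plate; Incubation: cells plated overnight, compound 4 h 37 °C, substrate 2 h RT.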
M1 ag: agonists of M1 muscarinic receptor; B-score at 10 µM; CHO-M1 cells, Fluo-4 calcium fluorescence, agonist mode; stronger effect = higher value; actives 3% (n = 64,000); AID 626;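 active means fluorescence rise, raw or as B-score row- and column-corrected plate score, outside the 99.7% band of its plate's samples, either direction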
S1P1 ag pot: S1P1 (human) agonism or agonism potentiation; P21453; S1P1 CRE-bla cells, forskolin, beta-lactamase FRET, potentiator mode; S1P1 agonist co-added at EC20, 2 nM; 100% = saturating reference agonist, 0% = basal; activation, % at 9.5 µM; actives 0.57% (n = 56,000); AID 449;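 active means activation above a cutoff set at the mean activation of all tested compounds plus 3 SD, cut at about 54% in these data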;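 further: forskolin at 4 µM as EC80 and the EC20 agonist is SEW2871; 100% = SEW2871 at its EC100 plus forskolin at EC80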
D1 mod: allosterically modulates the human D1 dopamine receptor | HEK293 D1, CRE-luciferase, dopamine EC30 potentiation; actives deviate in either direction | actives 5.9% (n = 58,000) | P21728 | B-score at 10 µM;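 active means luminescence count or its row- and column-corrected plate score outside the 99.7% band of the plate's sample wells, on either side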
D1 PAM confirm: D1 receptor (human) allosteric modulation, confirmed | AID 642 | actives 88% (n = 2,200) | luminescence at 10 µM | shares compounds with D1 mod | HEK293 D1 CRE-luciferase, dopamine EC30 potentiation; stronger effect = higher value;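 active means luminescence in either of two replicates above the same-plate mean plus 3 SD of the low-dose dopamine control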
D1 no dopamine: D1 (human) signaling in absence of dopamine | shares compounds with D1 mod | HEK293 D1 CRE-luciferase, luminescence, no dopamine; stronger effect = higher value | luminescence at 10 µM | actives 0.8% (n = 1,900); in the data active means luminescence above about 3900
Isoprot counter: alters isoproterenol CRE-luciferase response in HEK293 cells; AID 647; HEK293 D1 CRE-luciferase, isoproterenol EC30 counter-screen; stronger effect = higher value; shares compounds with D1 mod; actives 63% (n = 2,200); luminescence at 10 µM;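 active means luminescence in either replicate above plate mean of wells with a partly effective reference agonist dose plus 3 SD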;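 further: isoproterenol raises cAMP through native beta-adrenoceptor Gs so signal bypasses D1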
An asterisk follows results filed as active; / = not tested or not shown.

SMILES	M1 antag	TNAP act DEA	S1P3 agonist	M1 ag	S1P1 ag pot	D1 mod	D1 PAM confirm	D1 no dopamine	Isoprot counter
CCC(C)n1c(SCC(=O)NC(=O)Nc2ccc3c(c2)OCCO3)nc2ccccc2c1=O (stereo not given)	-0.461	0.8	-1.2	-0.853	10.4	-0.104	/	/	/
CCOC(=O)c1ncn2c1C(=O)OC2(C)C	/	0.9	-1.4	/	-23.3	-0.464	/	/	/
COCCN(CCOC)Cc1c(C)[nH]c2c(C)c(C)ccc2c1=O	/	0.9	0.5	/	-13.3	0.0693	/	/	/
CC(C)(C)c1nnc2sc(SCC(=O)c3cccs3)nn2c1=O	1.08	0.9	/	1.25	/	0.00857	/	/	/
CCOc1ccc(CC(=O)C2C(=O)CCCC2=O)cc1OCC	0.323	1.1	0.0	-0.41	3.1	4.28*	10588*	1684	3484*
CCOC(=O)C(O)(CCC(O)(C(=O)OCC)C(=O)OCC)C(=O)OCC	0.589	0.9	-2.1	-0.553	-25.3	5*	6712*	1572	2628
CCOC(=O)c1sc(NC(=O)CSc2nnc(C)s2)c(C(=O)OCC)c1C	0.0239	0.9	-0.9	0.49	-1.0	6.08*	25484*	1664	4392*
O=C(CSc1nnc(-c2ccc(OC(F)F)cc2)o1)NC(=O)NCc1ccco1	-0.143	0.9	0.3	0.325	-27.9	-0.6	/	/	/
CC1(C)Cc2c(C#N)c(N3CCCC3)nc(-c3ccco3)c2CO1	-0.00465	1	2.0	-0.0494	-82.3	5.33*	9980*	1576	2832
COc1ccc(/C=N/n2c(SC)nnc2-c2ccccc2)cc1C	-0.0807	0.9	-0.2	-0.185	-30.6	16.1*	23520*	1680	15392*
O=C(CCSc1nc2ccccc2o1)N1CCOCC1	0.173	0.9	-1.4	-0.345	3.3	3.58*	7988*	1548	2532
CCOC(=O)c1oc2ccccc2c1CSc1nnnn1-c1ccc(C)cc1	0.759	0.9	2.9	0.378	-2.6	1.21	/	/	/
COc1cc(OC)cc(C(C)=O)c1	-0.0552	0.9	-1.1	0.627	-21.9	8.46*	24876*	1768	4388*
Cc1cc2ccccc2c(=O)n1CC(=O)NCC(=O)N1CCCC1	-1.39	0.9	-0.4	0.455	1.1	-0.848	/	/	/
CCOC(=O)c1nn(-c2ccccc2)c(C(=O)OCC)c1N	0.581	1	1.1	0.0535	-5.5	11.1*	15940*	1480	3820*
CCOc1ccccc1C1NC(=O)NC(C)=C1C(=O)OC1CCCCC1 (stereo not given)	0.493	1	-1.4	1.26	-12.5	4.2*	5388*	1456	2264
COc1cccc(Cn2c(-c3cccs3)noc2=O)c1	-0.056	0.9	0.8	-0.457	4.8	3.89*	8904*	/	2916*
CC(C)C1N=C2c3ccccc3N=C(SCC#N)N2C1=O (stereo not given)	0.458	0.9	-0.8	-0.279	-19.6	5.05*	10160*	1524	2844
COc1ccc(-c2cc(OC)c3c(C)oc(C)c3c(=O)c2)cc1OC	0.057	1	-1.4	-1.27	-27.0	3.76*	12580*	1500	3976*
Cc1cccc(CCNS(=O)(=O)c2cnc[nH]2)c1	-0.249	1	-1.0	0.0308	4.0	4.43*	5408	1484	2640
CCCCCn1c(Sc2nc3ccccc3s2)nc2c1c(=O)[nH]c(=O)n2C	0.81	0.9	0.2	0.0678	-8.9	16.6*	22672*	1660	8564*
COC(=O)c1ccc(CSc2ccc3nnc(-c4cccnc4)n3n2)o1	-0.68	0.9	-1.4	-0.0115	21.7	1.26	/	/	/
COc1cc2c(cc1OC)CN(C(=O)CSc1n[nH]c(N)n1)CC2	-0.312	1	-0.9	0.587	/	13.4*	16292*	1488	3648*
COc1ccc2c(C)cc(=O)oc2c1C	-0.013	0.9	-0.4	-0.049	-11.5	5.73*	11556*	/	3204*
Cn1cnc2c1c(=O)n(Cc1cccc(Br)c1)c(=O)n2C	0.115	1	0.0	0.425	/	10.5*	12308*	1656	4408*
SMILES	M1 antag	TNAP act DEA	S1P3 agonist	M1 ag	S1P1 ag pot	D1 mod	D1 PAM confirm	D1 no dopamine	Isoprot counter
CCSc1cnc(-c2ccccc2)n1CC	0.16	0.9	/	0.982	/	4.48*	8832*	1620	3012
CC(C)Cn1c(SCC#N)nc2ccccc2c1=O	/	0.9	/	/	/	8.59*	15244*	1668	4324*
CCOc1ccc(C2C=C(c3ccc(C)cc3)Nc3nnnn32)cc1 (stereo not given)	0.138	1	-0.3	1.47	3.2	0.0201	/	/	/
COc1ccc(N2C(=O)C3CCCN3C2c2ccccc2Cl)cc1 (stereo not given)	-1.01	1	0.1	0.0321	-7.3	-0.238	/	/	/
CCS(=O)(=O)n1nc(-c2ccccc2)nc1NCc1ccco1	0.102	1	-0.5	-0.0572	-7.6	9.8*	9056*	1636	4104*
N#Cc1nc(-c2ccccc2Cl)oc1NCc1ccco1	0.875	0.8	-1.2	0.00849	-0.9	4.74*	12632*	1648	4124*
N=c1n(Cc2ccccc2)c2ccccc2n1CC(O)c1ccccc1 (stereo not given)	0.0858	1	-0.2	-0.277	-12.8	-3.58	/	/	/
CC1(C)Cc2noc(N)c2C(C)(C)N1O	0.012	0.9	-1.1	-0.395	11.1	-0.885	/	/	/
N#Cc1c(N)nc(SC2CCCCC2=O)c(C#N)c1-c1ccco1 (stereo not given)	1.73	0.9	/	0.358	/	/	/	/	/
COc1ccc(-c2noc(-c3cccc(Cl)c3)n2)cc1OC	0.772	0.9	/	-1.56	/	-1.44	/	/	/
CCCCOC(=O)C1CCCC(C(=O)OCCCC)N1 (stereo not given)	-0.398	0.9	0.2	-0.253	-11.5	-0.314	/	/	/
Cc1csc(NC(=O)Cc2nn(C)c(=O)c3ccccc23)n1	-0.547	0.9	/	1.83	/	0.0491	/	/	/
CCOC(=O)c1ccc(NC(=O)C2CC2)cc1	0.951	0.9	-1.4	-0.462	-16.3	-0.488	/	/	/
CCCn1c2c(c(O)c(C(=O)NC)c1=O)CCCC2	0.117	0.8	-0.3	-0.261	-12.1	4.59*	9448*	1536	3324
O=c1/c(=C/c2cccc3ccccc23)sc2ncnn12	0.0556	0.9	-0.2	-0.0555	4.3	3.85*	6052	1796	3760
